Rin1-Abl PPI inh: inhibitors of Rin1-Abl protein binding, primary screen, biochemical, TR-FRET; inhibition, % at 7.35 µM; hit rate 0.4% among 360,000; AID 588664, 2011; in the data active = inhibition above about 5%, passing the limit was not always enough
CAL PDZ FP-1: untagged CAL PDZ binding inhibitors, primary screen, biochemical, fluorescence polarization, HTS. inhibition, % at 24.9 µM. hit rate 0.92% among 300,000. purified CAL PDZ, TMR-peptide fluorescence polarization, 1 h;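 active = mean inhibition of at least 30% with at least half of replicates also reaching 30%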;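 note: 0% = DMSO neutral control and 100% = excess unlabeled competitor peptide PRC23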
ERp5 inh: inhibitors of ERp5-driven insulin aggregation, primary screen, biochemical, turbidity, absorbance 650 nm, single point; Protein disulfide-isomerase A6 (Homo sapiens), Q15084; 90 min; inhibition, % at 9.99 µM; hit rate 0.05% among 350,000; AID 651711, 2012;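 active = mean replicate inhibition above about 25%, with every replicate also reaching it, limit read from the data, passing the limit was not always enough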
Target sequence (Q15084 whole entry, looked up): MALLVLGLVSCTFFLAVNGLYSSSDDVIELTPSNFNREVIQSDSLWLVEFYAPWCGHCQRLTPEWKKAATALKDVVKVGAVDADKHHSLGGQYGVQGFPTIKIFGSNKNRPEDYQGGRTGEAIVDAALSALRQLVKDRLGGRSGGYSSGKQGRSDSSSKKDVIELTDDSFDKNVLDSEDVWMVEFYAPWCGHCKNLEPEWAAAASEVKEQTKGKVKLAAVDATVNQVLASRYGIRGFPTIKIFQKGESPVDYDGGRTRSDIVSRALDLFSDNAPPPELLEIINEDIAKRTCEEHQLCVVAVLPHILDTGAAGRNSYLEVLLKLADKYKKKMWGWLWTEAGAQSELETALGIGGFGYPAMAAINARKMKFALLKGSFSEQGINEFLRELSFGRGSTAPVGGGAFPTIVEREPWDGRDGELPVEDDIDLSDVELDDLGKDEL
PDI inh: inhibitors of human PDI, primary screen, biochemical, turbidity, single point, plate reader; Protein disulfide-isomerase (Homo sapiens), P07237; PDI insulin aggregation turbidity, A650, 90 min; inhibition, % at 10 µM; hit rate 0.052% among 350,000; AID 588391, 2011;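 active = mean inhibition across replicates of 30% or more, whatever share of single replicates reach that level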
ERAP1 inh: human ERAP1 aminopeptidase inhibitors, primary screen, biochemical, single point, plate reader; Endoplasmic reticulum aminopeptidase 1 (Homo sapiens), Q9NZ08; recombinant ERAP1, Leu-AMC fluorescence, 60 min; inhibition, % at 10.7 µM; hit rate 0.15% among 340,000; AID 652197, 2013;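 active = mean replicate inhibition of at least 30%, or all replicates individually reaching that 30% level; inactive = mean below 30% and not every replicate reaching it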;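 note: 0% = neutral control wells and 100% = L-leucinethiol positive control wells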
CAL PDZ FP-2: CAL PDZ peptide-binding inhibitors, primary screen, biochemical, fluorescence polarization, Cer-tagged CAL PDZ, HTS; Golgi-associated PDZ and coiled-coil motif-containing protein (Homo sapiens), Q9HD26; purified CAL PDZ, TMR-peptide fluorescence polarization, 1 h; inhibition, % at 20 µM; hit rate 0.02% among 330,000;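 active = highest replicate inhibition of at least 40%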;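 note: plate controls were DMSO neutral control wells for no effect and unlabeled competitor peptide control wells for full effect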
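Assay system – tagged CAL PDZ protein CerCALP, purified · Timing – 1 h at RT · Compound – single point, 20 µM · Measured by – fluorescence polarization from S- and P-plane intensities, G-factor corrected · Evaluation – inhibition from polarization loss · Probe or stimulus – TMR reporter peptide T*-PRC34 · Buffer or medium – pH 7.4 phosphate-saline buffer, reducing agent, detergent, IgG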
* = called active by the depositor; . = no result given; + = active, no number. An excerpt weighted towards active compounds, which were near 1.1% of everything screened.

SMILES	Rin1-Abl PPI inh	CAL PDZ FP-1	ERp5 inh	PDI inh	ERAP1 inh	CAL PDZ FP-2
O=C(Nc1ccnn1C1CCN(C2CCC2)CC1)c1ccccc1Cl	2	17	-1	-16	-1	0
COc1ccc(NC(=O)c2cc3c(-c4ccc(OC)c(OC)c4)nn(C)c3s2)cc1OC	-6	56*	.	0	.	10
CNC[C@@H]1Oc2ccc(NS(=O)(=O)c3ccc(F)cc3)cc2C(=O)N([C@H](C)CO)C[C@@H]1C	.	.	-2	.	1	.
CCc1ccccc1NC(=O)c1cnn(-c2ccccc2)c1C	2	75*	0	-6	0	.
Oc1ccc2ccccc2c1/C=N/n1cnnc1	-1	.	.	-17	.	0
COc1ccc(OC)c(/C=N/NC(=O)c2cc[n+](CC(=O)c3ccccc3)cc2)c1	-1	0	-3	24	37*	-1
COC(=O)/C(C#N)=C/c1ccc(-c2ccc(S(N)(=O)=O)cc2)o1	-6	36*	4	-6	.	-2
COc1cc(CCC(=O)OCC(=O)Nc2ccccc2F)cc(OC)c1OC	1	-4	6	8	-3	-3
CC(C)Sc1nnc(NC(=O)c2ccco2)s1	-7	56*	2	1	0	8
c1nc(SSc2ncnc3nc[nH]c23)c2[nH]cnc2n1	0	-1	-8	2	33*	0
CC(C)C1Cc2c(sc3c2c(=O)n(-c2ccccc2)c2n[nH]c(=S)n32)CO1 (centres undefined)	0	+	7	-5	-3	-1
C[C@H](NC(=O)[C@H]1N[C@H]2c3ccc(-c4cccnc4)c(=O)n3C[C@H]2[C@@H]1CO)c1ccccc1	.	.	-5	.	2	.
Cc1ccc(OCCOc2cccc3ccc(C)nc23)c([N+](=O)[O-])c1	-2	-2	-5	-2	0	-1
C[C@H]1CCCCO[C@@H](CN(C)C(=O)c2ccncc2)[C@@H](C)CN([C@@H](C)CO)C(=O)c2cc(NS(C)(=O)=O)ccc2O1	.	.	-4	.	-1	.
CCc1nnc(NC(=O)c2cc(-c3ccc(C)o3)nc3ccccc23)s1	2	1	2	-2	-6	-1
CC(C)(C)C(=O)Nc1ccnn1C1CCN(C(=O)c2ccc(Cl)cc2F)CC1	-3	44*	5	0	-3	0
Cc1ccccc1Nc1c(-c2ccccn2)nc2ccccn12	3	82*	-2	15	2	0
COc1ccc(-n2c(C)c(C(C)=O)c3cc(OCC(N)=O)ccc32)cc1	1	38*	-3	0	2	2
CC(C)NC(=O)Nc1ccc2c(c1)C(=O)N([C@H](C)CO)C[C@H](C)[C@@H](CN(C)CC1CCCCC1)OCCCC[C@H](C)O2	.	.	0	.	0	.
O=C(COC(=O)Cc1c(F)cccc1Cl)NC(=O)c1ccccc1	-2	50*	-1	5	3	-2
CCOCCCNC(=O)c1cc(-c2cccnc2)nc2ccc(S(=O)(=O)N3CCC(C)CC3)cc12	5	-1	-1	3	-2	-2
Nc1nonc1-c1nc2ccccc2n1Cc1ccc(F)cc1Cl	-3	+	.	-12	.	-2
CC(C)CCNC(=O)c1ccccc1NC(=O)C1=CSCCO1	-1	-2	4	1	-3	-3
C[C@H]1CCCCO[C@H](CN(C)C)[C@@H](C)CN([C@@H](C)CO)C(=O)c2cc(NC(=O)Cc3ccccc3)ccc2O1	.	.	2	.	1	.
Cc1c2c(n3c(nc4ccccc43)c1C#N)N(CCN(C)C)CC2	-8	2	0	-1	31*	0
SMILES	Rin1-Abl PPI inh	CAL PDZ FP-1	ERp5 inh	PDI inh	ERAP1 inh	CAL PDZ FP-2
COc1ccc(Nc2nc3ccccc3nc2NS(=O)(=O)c2cccs2)cc1	2	48*	.	10	.	-2
COc1ccc(S(=O)(=O)N2CCCCCC2)cc1NC(C)C(=O)Nc1ccc(NC(C)=O)cc1 (centres undefined)	1	48*	6	-4	1	0
C[C@H](CO)N1C[C@H](C)[C@H](CN(C)Cc2ccc(-c3ccccc3)cc2)Oc2c(NC(=O)c3ccncc3)cccc2C1=O	.	.	1	.	8	.
N#C[C@H]1[C@@H](c2ccccc2)[C@@H](CO)N1C(=O)Cc1ccccc1	.	.	2	.	1	.
NC(=O)NC(CC(=O)NNC(=O)c1cccs1)c1ccc(Cl)cc1 (centres undefined)	2	31*	1	-3	3	1
COc1cc(-c2nnc(-c3ccccc3)o2)cc(OC)c1OC	-1	-2	.	0	.	-5
CC(C)(C)n1ncc2c(=O)n(Cc3cccc(Cn4cnc5c(cnn5C(C)(C)C)c4=O)c3F)cnc21	-1	-4	0	-5	-1	-1
CCC(C)(C)NC(=O)CN(Cc1ccco1)C(=O)CCC(=O)Nc1nccs1	-1	64*	6	-1	4	0
CC1(C)CC[C@]2(C(=O)O[C@@H]3O[C@H](CO)[C@@H](O)[C@H](O)[C@H]3O)CC[C@]3(C)C(=CCC4[C@@]5(C)CC[C@H](O[C@@H]6O[C@H](C(=O)O)[C@@H](O[C@H]7OC[C@@H](O)[C@@H](O)[C@@H]7O)[C@H](O)[C@H]6O)C(C)(C)C5CC[C@]43C)[C@@H]2C1 (some centres undefined)	2	-8	-2	2	.	-3
Cc1cc(Cl)ccc1OCc1n[nH]c(=S)n1C1CCCCC1	0	-2	.	32*	.	-1
CCN(CC)CCn1c2c(c(SCC(=O)NCc3ccccc3)nc1=O)CCC2	1	39*	3	-1	-2	0
CCOCCCNC(=O)CN1C(=O)/C(=C/c2ccccc2C)Sc2ccccc21	-3	31*	5	0	0	-1
CCc1csc(CCNC(=O)C2CCC(=O)N(CCc3cccc(F)c3)C2)n1 (centres undefined)	1	-4	28*	7	-1	-3
Cc1nn(C(C)C(=O)NCc2ccccc2Cl)c(=O)c2c1sc1ccccc12 (centres undefined)	3	70*	.	4	.	0
COc1cc(N)c2ncccc2c1SC	-1	.	4	12	3	.
COc1ccc(/C=N/NC(=O)CCc2n[nH]c(=O)[nH]c2=O)cc1OC	1	1	.	0	.	0
Cc1cc(=O)n2nc(N3CCC(C(=O)NCCc4ccc(Cl)cc4)CC3)sc2n1	1	68*	13	-1	0	-1
CC(=O)c1ccc(OCc2cc(C(=O)NCCc3ccc(Cl)cc3)no2)cc1	2	68*	5	13	0	2
N#C[C@@H]1[C@H](c2ccc(C3=CCCC3)cc2)[C@@H](CO)N1c1nc(-c2ccccc2)cs1	.	.	5	.	1	.
CN(C)c1ccc(C(=O)OCC(=O)NC2CCCCCC2)cc1	-2	32*	3	12	1	28

Screening data from PubChem BioAssay.
